Screening results from PubChem.
CSC inhib: cancer stem cell viability inhibitors, primary screen, luminescence. cancer stem cell-like cells viability. inhibition, % at 7.5 µM. 1.1% of 300,000 active; in the data active = inhibition above about 75%; inconclusive = no clear call, values can overlap the other calls; tested in HMLE shEcad cells
SKKanGAS inh: S. pyogenes SKKanGAS growth inhibitors in kanamycin, primary screen, streptokinase expression inhibitor project, SKKanGAS strain, BacTiter-Glo luminescence; 6 h; inhibition, % at 7.5 µM; 1.3% of 300,000 active; AID 1662, 2009;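 active = mean replicate score, as percent of positive control median, at least 50; inconclusive = mean below 50 but one replicate at or above 50; inactive = mean and every replicate below 50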;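 also: strain carries kanamycin resistance gene driven by streptokinase promoter and grows in 40 µg/ml kanamycin; loss of luminescence reflects streptokinase promoter inhibition or plain growth inhibition; 0% = median of DMSO wells and 100% = positive control at its reference dose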
Calb FLC: C. albicans growth inhibition with fluconazole, primary screen, CaCi-2 strain, Alamar Blue fluorescence. growth inhibition, % (test concentration not listed). C. albicans CaCi-2 (fluconazole-resistant clinical isolate) + fluconazole, 48 h. AID 1979, 2009. 0.57% of 300,000 active;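 active = growth inhibition above about 58% in most replicates, limit read from the data, passing the limit was not always enough; inconclusive = exactly half the replicates above a set limit; inactive = most replicates below a set limit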;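 also: all wells also contain fluconazole at 8 µg/ml as a sub-toxic cotreatment; 0% = median of DMSO wells and 100% = median of geldanamycin control wells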
Beta apoptosis: inhibitors of cytokine-induced beta cell apoptosis, primary screen, luminescence; INS-1E cytokine-induced death, ATP luminescence, 48 h; percent of positive-control rescue, neutral wells zero; protection from apoptosis, % (concentration not given with the values); 0.8% of 300,000 active; AID 435005, 2010;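 active = Every replicate reaches about 75%, or at least half do and their mean reaches it too, limit read from the data; inconclusive = At least half of replicates reach the limit but their mean does not; inactive = Under half of replicates reach the limit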;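 also: 0% = cytokine-treated negative control wells and 100% = positive control rescue; higher means more ATP so stronger rescue from cytokine killing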
Mdm2-MdmX inh: inhibitors of human Mdm2-MdmX association, primary screen, cell-based, luminescence, split luciferase, SaOS-2, uHTS; Protein Mdm4 (Homo sapiens) + E3 ubiquitin-protein ligase Mdm2 (Homo sapiens), …; SaOS-2 split-luciferase Mdm2/MdmX complementation; inhibition, % at 8 µM; 3% of 330,000 active; AID 485346, 2010;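 active = inhibition of at least 50% at 8 µM in the primary screen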
Target sequence (O15151 whole entry, looked up): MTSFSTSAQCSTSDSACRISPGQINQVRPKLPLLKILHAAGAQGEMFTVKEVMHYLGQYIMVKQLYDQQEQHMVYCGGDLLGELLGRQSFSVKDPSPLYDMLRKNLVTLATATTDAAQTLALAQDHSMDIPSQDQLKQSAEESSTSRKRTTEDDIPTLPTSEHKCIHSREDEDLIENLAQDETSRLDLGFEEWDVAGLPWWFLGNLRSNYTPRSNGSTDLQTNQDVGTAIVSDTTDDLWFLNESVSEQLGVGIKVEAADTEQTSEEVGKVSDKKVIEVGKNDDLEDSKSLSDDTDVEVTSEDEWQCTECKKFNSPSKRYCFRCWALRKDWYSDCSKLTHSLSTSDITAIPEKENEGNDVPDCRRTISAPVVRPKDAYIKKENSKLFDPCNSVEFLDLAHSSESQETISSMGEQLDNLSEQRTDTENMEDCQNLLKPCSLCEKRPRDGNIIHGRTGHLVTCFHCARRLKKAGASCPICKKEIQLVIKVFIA
Target sequence (Q00987 whole entry, looked up): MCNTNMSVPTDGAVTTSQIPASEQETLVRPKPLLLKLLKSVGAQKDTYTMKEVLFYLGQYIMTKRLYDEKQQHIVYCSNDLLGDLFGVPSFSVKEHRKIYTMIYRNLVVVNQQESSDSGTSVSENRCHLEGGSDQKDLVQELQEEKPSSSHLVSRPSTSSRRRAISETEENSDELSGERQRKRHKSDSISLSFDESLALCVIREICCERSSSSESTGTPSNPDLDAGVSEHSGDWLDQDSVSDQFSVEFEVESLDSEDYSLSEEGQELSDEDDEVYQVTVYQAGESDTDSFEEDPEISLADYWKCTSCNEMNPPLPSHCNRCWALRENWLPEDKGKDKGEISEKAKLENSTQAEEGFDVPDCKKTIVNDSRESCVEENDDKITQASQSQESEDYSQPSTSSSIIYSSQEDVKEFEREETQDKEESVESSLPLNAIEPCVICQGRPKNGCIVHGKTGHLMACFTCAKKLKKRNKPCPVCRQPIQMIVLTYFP
T cruzi inh: inhibitors of intracellular T. cruzi growth, primary screen, luminescence, NIH3T3 host cells. T. cruzi beta-gal in NIH3T3, 90 h. AID 1885, 2009. inhibition, % (test concentration not listed). 1.4% of 300,000 active;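 active = mean inhibition across valid replicates above about 55%, limit read from the data; inconclusive = mean below that limit but half or more replicates reach it; inactive = mean below it, under half of replicates reach it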;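 also: signal also drops with host cell toxicity which is not excluded here; 0% = plate median of DMSO wells and 100% = zero luminescence signal; higher percent means less beta-gal luminescence so fewer parasites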
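assay system = mouse NIH/3T3 fibroblasts infected with β-gal-expressing T. cruzi Tulahuen C4 | input = 5,000 NIH/3T3 host cells per well | buffer or medium = DMEM plus 2% FBS | timing = 3 h host attachment, then at least 90 h co-culture | measured by = GalScreen luminescence, 60 min | evaluation = luminescence reflecting intracellular parasite burden, expressed as percent inhibition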
* = called active by the depositor; ? = inconclusive; . = no result shown. In the library only some 5.7% were active in any assay of this set; here they are far more common.

SMILES	CSC inhib	SKKanGAS inh	Calb FLC	Beta apoptosis	Mdm2-MdmX inh	T cruzi inh
CCCOc1ccc(OCCOCCN2CCc3ccccc3C2)cc1	26	-6	24	9	14	71*
CCOC(=O)c1c(NC(=O)/C=C\C(=O)O)sc(C)c1-c1ccccc1	0	4	29	-12	0	-14
O=C(OCCOc1ccc(Br)cc1)c1ccc(Cl)nc1	-10	-8	110*	-11	2	11
Cc1cccc(-n2nc([N+](=O)[O-])c(N3CCN(C(=O)c4ccco4)CC3)[n+]2[O-])c1	1	-2	3	-3	-29	44
O=C(NN1CCOCC1)c1cc(-c2cccs2)nc2ccccc12	5	2	3	-5	-12	-33
O=C(N/N=C/c1ccc(O)c(O)c1O)/C(=C/c1ccc([N+](=O)[O-])cc1)NC(=O)c1ccccc1	35	?	104*	4	5	34
CCc1ccc2nc(N3C(=O)C(O)=C(C(=O)c4ccco4)C3c3cccs3)sc2c1 (stereo not given)	21	88*	61	0	-93	-5
C=CC[N@@+]12CC[C@]34c5ccccc5N5/C=C6\C7N(/C=C(\C53)[C@@H](C[C@@H]41)/C(=C/CO)C2)c1ccccc1[C@@]71CC[N@@+]2(CC=C)C/C(=C\CO)[C@@H]6C[C@@H]12 (stereo not given in full)	2	.	.	5	-6	.
COc1ccccc1CNC(=O)C1CCN(Cc2nc(-c3cccc(Cl)c3)oc2C)CC1	-14	2	14	9	20	32
Cc1cc2cccc(C)c2nc1SCC(=O)NNC(=O)c1ccco1	-5	1	-1	-5	-13	-14
Oc1nc(Nc2ccc(F)cc2)sc1/C=C1\C=Nc2ccccc21	66	55*	0	8	-9	13
Cc1[nH]c2ccc(F)cc2c1CCN(Cc1cccnc1)C(=S)Nc1cccc(F)c1	-4	6	25	0	19	65*
COc1ccc(CNC(=O)[C@H](C)NC(=O)C2CCN(S(=O)(=O)c3ccc(F)cc3)CC2)cc1	-7	0	-3	5	17	10
Nc1c(C(=O)O)sc2nc(-c3ccccc3)cc(-c3ccc(Cl)cc3)c12	29	?	-4	-2	26	4
O=C(Nc1ccc(N2CCCCC2)cc1)c1cc([N+](=O)[O-])cc([N+](=O)[O-])c1	6	3	-9	9	20	60*
CC(=O)c1c(C)[nH]c(C(=O)OCCCCN2C(=O)c3ccccc3C2=O)c1C	-1	-5	14	104*	29	-8
O=C(CN1CCc2ccccc2C1)Nc1ccccc1Cl	12	8	-4	5	21	11
O=C(Nc1nnc(-c2cccs2)o1)c1cccc(C(F)(F)F)c1	39	92*	62	.	48	48
Cc1ccc(C(=O)CC(=O)c2cc(Cl)ccc2O)cc1	.	126*	27	6	-22	-9
COc1ccc(OC)c(C(=O)COC(=O)COc2ccccc2)c1	6	.	.	-8	32	.
C/C(=N\N1C(=O)c2ccccc2NC1c1ccccc1)c1ccccc1O (stereo not given)	3	-7	23	87*	-22	66*
O=C(Nc1ccc(F)c(Cl)c1)NC1CC1	-7	-1	83*	-1	13	-17
O=C(CSc1nc2ccccc2c(=O)n1-c1ccccc1)N1CCc2ccccc2C1	68	-15	-2	100*	24	26
O=C(CN(c1ccc(Br)cc1)S(=O)(=O)c1ccc(Cl)c([N+](=O)[O-])c1)NCCc1ccccc1	23	6	-4	3	34	75*
COc1ccc(N2CCN(C(=O)c3cc4c(s3)CCCCC4)CC2)cc1	.	.	.	0	9	.
Cc1ccc(C)c(NC(=S)N(CCc2nc3cc(C)c(C)cc3[nH]2)Cc2cccnc2)c1	14	-2	7	-11	2	66*
CC(=O)NC(=S)NNC(=O)C(c1ccccc1)c1ccccc1	1	80*	29	11	20	17
COc1cc(-c2c(C#N)c(N)nc3c2c(C)nn3-c2ccc(C)c(C)c2)cc(OC)c1OC	12	50*	8	14	45	45
Cc1ccccc1N=Nc1ccc(O)c2ncccc12	99*	105*	-9	99*	.	42
CCCCOc1ccc(C(=O)NNC(=S)NC(=O)CC)cc1	47	97*	87*	79*	.	4
